How the values were obtained:
P388 = assay: Tested in vitro for antineoplastic activity against P-388 (lymphoid neoplasm from DBA/2 mouse) tumor cell line; format: functional, cell-based
Procedure, shortened: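 P-388 cells seeded at 1 × 10^4 cells/well in MEM–10% FCS containing graded compound concentrations. Incubated 4 days at 37 °C, 10% CO2, 98% humidity. Inhibition scored by inverted microscopy against untreated controls, which were kept in exponential growth. Mean of duplicate wells.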

HT-29 = assay: In vitro cytotoxicity against HT-29 (human colon carcinoma) cell line.; format: functional, cell-based; conditions: Homo sapiens, HT-29
SK-MEL-28 = assay: Tested in vitro for antineoplastic activity against MEL-28 (human melanoma) tumor cell line; format: functional, cell-based
Procedure, shortened: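 MEL-28 cells seeded at 2 × 10^4 cells/well in MEM–10% FCS containing graded compound concentrations. Incubated 4 days at 37 °C, 10% CO2, 98% humidity. Stained with crystal violet and inhibition judged against untreated controls, which were kept in exponential growth. Mean of duplicate wells.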

[1] = Selectivity index is the ratio of IC50 of P-388 cell line to that of HT-29; format: functional
A549 = assay: In vitro cytotoxicity against A-549 (human lung carcinoma) cell line.; format: functional, cell-based; conditions: Homo sapiens, A549
HeLa [2] = assay: Tested for effect of compound on G2/M cell cycle phase and apoptosis in HeLa cells at a dose of 10E-7 for 48 hr; format: functional, Homo sapiens
Procedure, shortened: (§1)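 HeLa cells grown in DMEM with 10% heat-inactivated FCS, 2 mM L-glutamine, penicillin and gentamicin at 37 °C, 5% CO2. Exposed to compound at 10^-6 to 10^-8 M for 24, 48 or 72 h, untreated controls run in parallel. (3-5) × 10^5 cells fixed overnight in 70% ethanol at 4 °C, then RNase A plus propidium iodide. Phase fractions measured by flow cytometry, with sub-G1 (hypodiploid) cells counted as apoptotic. Three independent experiments.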

HeLa [3] = assay: Tested for effect of compound on S cell cycle phase and apoptosis in HeLa cells at a dose of 10E-6 for 24 hr; format: functional, Homo sapiens; procedure, shortened: as §1
HeLa [4] = assay: Tested for effect of compound on S cell cycle phase and apoptosis in HeLa cells at a dose of 10E-8 for 48 hr; format: functional, Homo sapiens; procedure, shortened: as §1
HeLa [5] = assay: Tested for effect of compound on S cell cycle phase and apoptosis in HeLa cells at a dose of 10E-8 for 72 hr; format: functional, Homo sapiens; procedure, shortened: as §1
HeLa [6] = assay: Tested for effect of compound on S cell cycle phase and apoptosis in HeLa cells at a dose of 10E-6 for 48 hr; format: functional, Homo sapiens; procedure, shortened: as §1
HeLa [7] = assay: Tested for effect of compound on Sub-G1 cell cycle phase and apoptosis in HeLa cells at a dose of 10E-6 for 48 hr; format: functional, Homo sapiens; procedure, shortened: as §1
HeLa [8] = assay: Tested for effect of compound on G2/M cell cycle phase and apoptosis in HeLa cells at a dose of 10E-8 for 72 hr; format: functional, Homo sapiens; procedure, shortened: as §1
HeLa [9] = assay: Tested for effect of compound on G0/G1 cell cycle phase and apoptosis in HeLa cells at a dose of 10E-6 for 48 hr; format: functional, Homo sapiens
Procedure, shortened: (§2)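 HeLa cells were grown in DMEM with 10% heat-inactivated FCS and 2 mM L-glutamine at 37 °C in 5% CO2. They were exposed to 10^-6 to 10^-8 M for 24, 48 or 72 h. Then (3-5)×10^5 cells were fixed overnight in 70% ethanol at 4 °C, PBS-washed, and given 1 mg/mL RNase A plus 20 µg/mL propidium iodide for 1 h at room temperature. DNA content was read by flow cytometry. Sub-G1 (hypodiploid) % counted as apoptotic. Untreated controls were run in parallel. Representative of three independent experiments.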

HeLa [10] = assay: Tested for effect of compound on Sub-G1 cell cycle phase and apoptosis in HeLa cells at a dose of 10E-6 for 24 hr; format: functional, Homo sapiens; procedure, shortened: as §1
HeLa [11] = assay: Tested for effect of compound on Sub-G1 cell cycle phase and apoptosis in HeLa cells at a dose of 10E-8 for 72 hr; format: functional, Homo sapiens; procedure, shortened: as §1
HeLa [12] = assay: Tested for effect of compound on G0/G1 cell cycle phase and apoptosis in HeLa cells at a dose of 10E-6 for 72 hr; format: functional, Homo sapiens; procedure, shortened: as §2
HeLa [13] = assay: Tested for effect of compound on G0/G1 cell cycle phase and apoptosis in HeLa cells at a dose of 10E-7 for 24 hr; format: functional, Homo sapiens; procedure, shortened: as §2
HeLa [14] = assay: Tested for effect of compound on G2/M cell cycle phase and apoptosis in HeLa cells at a dose of 10E-6 for 72 hr; format: functional, Homo sapiens; procedure, shortened: as §1
HeLa [15] = assay: Tested for effect of compound on S cell cycle phase and apoptosis in HeLa cells at a dose of 10E-7 for 48 hr; format: functional, Homo sapiens; procedure, shortened: as §1
HeLa [16] = assay: Tested for effect of compound on Sub-G1 cell cycle phase and apoptosis in HeLa cells at a dose of 10E-7 for 24 hr; format: functional, Homo sapiens; procedure, shortened: as §1
HeLa [17] = assay: Tested for effect of compound on G2/M cell cycle phase and apoptosis in HeLa cells at a dose of 10E-7 for 72 hr; format: functional, Homo sapiens; procedure, shortened: as §1
HeLa [18] = assay: Tested for effect of compound on S cell cycle phase and apoptosis in HeLa cells at a dose of 10E-7 for 24 hr; format: functional, Homo sapiens; procedure, shortened: as §1
HeLa [19] = assay: Tested for effect of compound on S cell cycle phase and apoptosis in HeLa cells at a dose of 10E-8 for 24 hr; format: functional, Homo sapiens; procedure, shortened: as §1
HeLa [20] = assay: Tested for effect of compound on G0/G1 cell cycle phase and apoptosis in HeLa cells at a dose of 10E-6 for 24 hr; format: functional, Homo sapiens; procedure, shortened: as §2
HeLa [21] = assay: Tested for effect of compound on Sub-G1 cell cycle phase and apoptosis in HeLa cells at a dose of 10E-8 for 48 hr; format: functional, Homo sapiens; procedure, shortened: as §1
HeLa [22] = assay: Tested for effect of compound on S cell cycle phase and apoptosis in HeLa cells at a dose of 10E-7 for 72 hr; format: functional, Homo sapiens; procedure, shortened: as §1
HeLa [23] = assay: Tested for effect of compound on G2/M cell cycle phase and apoptosis in HeLa cells at a dose of 10E-6 for 48 hr; format: functional, Homo sapiens; procedure, shortened: as §2
HeLa [24] = assay: Tested for effect of compound on G2/M cell cycle phase and apoptosis in HeLa cells at a dose of 10E-8 for 48 hr; format: functional, Homo sapiens; procedure, shortened: as §1
HeLa [25] = assay: Tested for effect of compound on Sub-G1 cell cycle phase and apoptosis in HeLa cells at a dose of 10E-7 for 48 hr; format: functional, Homo sapiens; procedure, shortened: as §1
HeLa [26] = assay: Tested for effect of compound on G0/G1 cell cycle phase and apoptosis in HeLa cells at a dose of 10E-7 for 48 hr; format: functional, Homo sapiens; procedure, shortened: as §2
HeLa [27] = assay: Tested for effect of compound on G0/G1 cell cycle phase and apoptosis in HeLa cells at a dose of 10E-8 for 72 hr; format: functional, Homo sapiens; procedure, shortened: as §2
HeLa [28] = assay: Tested for effect of compound on G2/M cell cycle phase and apoptosis in HeLa cells at a dose of 10E-7 for 24 hr; format: functional, Homo sapiens; procedure, shortened: as §1
HeLa [29] = assay: Tested for effect of compound on Sub-G1 cell cycle phase and apoptosis in HeLa cells at a dose of 10E-6 for 72 hr; format: functional, Homo sapiens; procedure, shortened: as §1
HeLa [30] = assay: Tested for effect of compound on G2/M cell cycle phase and apoptosis in HeLa cells at a dose of 10E-6 for 24 hr; format: functional, Homo sapiens; procedure, shortened: as §2
HeLa [31] = assay: Tested for effect of compound on G0/G1 cell cycle phase and apoptosis in HeLa cells at a dose of 10E-8 for 48 hr; format: functional, Homo sapiens; procedure, shortened: as §2
HeLa [32] = assay: Tested for effect of compound on G0/G1 cell cycle phase and apoptosis in HeLa cells at a dose of 10E-7 for 72 hr; format: functional, Homo sapiens; procedure, shortened: as §2
HeLa [33] = assay: Tested for effect of compound on G2/M cell cycle phase and apoptosis in HeLa cells at a dose of 10E-8 for 24 hr; format: functional, Homo sapiens; procedure, shortened: as §1
HeLa [34] = assay: Tested for effect of compound on G0/G1 cell cycle phase and apoptosis in HeLa cells at a dose of 10E-8 for 24 hr; format: functional, Homo sapiens; procedure, shortened: as §2
HeLa [35] = assay: Tested for effect of compound on Sub-G1 cell cycle phase and apoptosis in HeLa cells at a dose of 10E-7 for 72 hr; format: functional, Homo sapiens; procedure, shortened: as §1
HeLa [36] = assay: Tested for effect of compound on S cell cycle phase and apoptosis in HeLa cells at a dose of 10E-6 for 72 hr; format: functional, Homo sapiens; procedure, shortened: as §1
HeLa [37] = assay: Tested for effect of compound on Sub-G1 cell cycle phase and apoptosis in HeLa cells at a dose of 10E-8 for 24 hr; format: functional, Homo sapiens; procedure, shortened: as §1

Compound: CCCCCC/N=C/C1=Cc2cc3c(cc2C(c2cc(OC)c(OC)c(OC)c2)[C@@H]1C(=O)OC)OCO3 (some centres undefined)
- IC50 (P388): 2 µM
- IC50 (HT-29): 0.02 µM
- IC50 (SK-MEL-28): 0.49 µM
- Selectivity index [1]: 100
- IC50 (A549): 0.2 µM

Compound: COC(=O)[C@@H]1C(/C=N/c2nccs2)=Cc2cc3c(cc2C1c1cc(OC)c(OC)c(OC)c1)OCO3 (some centres undefined)
- IC50 (P388): 0.2 µM
- IC50 (HT-29): 0.025 µM
- IC50 (SK-MEL-28): 0.25 µM
- Selectivity index [1]: 8
- IC50 (A549): 0.25 µM

Compound: COC(=O)[C@@H]1C(/C=N/c2ccccc2O)=Cc2cc3c(cc2C1c1cc(OC)c(OC)c(OC)c1)OCO3 (some centres undefined)
- IC50 (HT-29): 0.97 µM
- IC50 (SK-MEL-28): > 9.7 µM
- IC50 (A549): > 9.7 µM

Compound: COC(=O)[C@@H]1C(C=O)=Cc2cc3c(cc2[C@H]1c1cc(OC)c(OC)c(OC)c1)OCO3
- Activity (HeLa [2]): 68.2%
- Activity (HeLa [3]): 1.7%
- Activity (HeLa [4]): 10.1%
- Activity (HeLa [5]): 10.2%
- IC50 (P388): 0.23 µM
- Activity (HeLa [6]): 9.3%
- Activity (HeLa [7]): 28.9%
- Activity (HeLa [8]): 39.3%
- IC50 (HT-29): 0.012 µM
- Activity (HeLa [9]): 17%
- Activity (HeLa [10]): 1.1%
- Activity (HeLa [11]): 3.1%
- Activity (HeLa [12]): 14.1%
- Activity (HeLa [13]): 8.1%
- Activity (HeLa [14]): 9.5%
- Activity (HeLa [15]): 9.7%
- Activity (HeLa [16]): 1.4%
- Activity (HeLa [17]): 17.5%
- Activity (HeLa [18]): 10.4%
- Activity (HeLa [19]): 16.2%
- Activity (HeLa [20]): 1.2%
- IC50 (SK-MEL-28): 0.23 µM
- Activity (HeLa [21]): 1.5%
- Activity (HeLa [22]): 17.3%
- Activity (HeLa [23]): 44.8%
- Activity (HeLa [24]): 29.7%
- Activity (HeLa [25]): 10.9%
- Activity (HeLa [26]): 11.2%
- Activity (HeLa [27]): 47.4%
- Activity (HeLa [28]): 80.1%
- Activity (HeLa [29]): 58.9%
- Activity (HeLa [30]): 96%
- Activity (HeLa [31]): 58.7%
- Activity (HeLa [32]): 15.1%
- Activity (HeLa [33]): 24.3%
- Selectivity index [1]: 19
- Activity (HeLa [34]): 58.1%
- Activity (HeLa [35]): 50.1%
- Activity (HeLa [36]): 17.5%
- Activity (HeLa [37]): 1.4%
- IC50 (A549): 0.12 µM
